Measurements of several laboratories.
Effect on: cell growth or viability

COc1cccc2c1C(=O)c1c(O)c3c(c(O)c1C2=O)C[C@@](O)(C(=O)CO)C[C@@H]3O[C@H]1C[C@H](N)[C@H](O)[C@H](C)O1 — IC50 (WI-38 VA13; MTT; 48 h): 0.22 µg/mL
COc1cccc2c1C(=O)c1c(O)c3c(c(O)c1C2=O)C[C@@](O)(C(=O)CO)C[C@@H]3O[C@H]1C[C@H](N)[C@H](O)[C@H](C)O1 — IC50 (4T1.2; MTT; 48 h): 0.272 µg/mL
Cc1cccc(-n2ncc(Br)c(Br)c2=O)c1 — IC50 (NCI-H2444; resazurin; 96 h): 0.31 µM
C[C@H]1[C@@H](O)O[C@@H]2O[C@@]3(C)CC[C@H]4[C@H](C)CC[C@@H]1[C@@]24OO3 — IC50 (IOSE-144; CCK-8; 48 h): > 50 µM
O=C(N/N=C/c1c(O)ccc2ccccc12)c1cc(-c2ccc3ccccc3c2)n[nH]1 — IC50 (1205Lu; MTS; 48 h): 5.8 µM
Cc1[nH]c(/C=C2\C(=O)Nc3ccc(S(=O)(=O)N(C)c4cccc(Cl)c4)cc32)c(C)c1C(=O)N1CCN(C)CC1 — IC50 (BJ; 72 h): 5.19 µM
C[C@H]1O[C@@H](n2cc(F)c(=O)[nH]c2=O)[C@H](O)[C@@H]1O — IC50 (IOSE-144; CCK-8; 48 h): 16.5 µM
CC(C)C[C@H](NC(=O)[C@H](Cc1ccccc1)NC(=O)c1cnccn1)B(O)O — IC50 (HuTu80; ATP luminescence): 0.014 µM
C[C@@H](Oc1cc(-c2cnn(C3CCNCC3)c2)cnc1N)c1c(Cl)ccc(F)c1Cl — IC50 (BJ; 72 h): 2.11 µM
Oc1ccc(Nc2nc(-c3ccc(Cl)cc3)cs2)cc1 — IC50 (1205Lu; MTS; 24 h): > 100 µM
COc1cc2nccc(Oc3ccc(NC(=O)C4(C(=O)Nc5ccc(F)cc5)CC4)cc3)c2cc1OC — IC50 (BJ; 72 h): 4.52 µM
O=C1NC(=O)[C@@H](c2cn3c4c(cccc24)CCC3)[C@@H]1c1c[nH]c2ccccc12 — IC50 (SW-1736; MTT; 72 h): 0.11 µM
